Test results taken from ChEMBL document CHEMBL1143402 (PLoS Med, 2006).

Assays:
Assay type in all cases: ADME, organism-based
[1] = test system: Mycobacterium tuberculosis variant bovis; assay: Drug metabolism in OPC-67683 resistant Mycobacterium bovis BCG Tokyo assessed as cell supernatant [14C]OPC-67683 metabolite level after 48 hrs by scintillation counting
Method in brief: (§1)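 ^14C-labelled drug (0.5 mg/ml stock) added 15 µl to 585 µl 7H9/TN-ADC culture, incubated 48 h. Acetonitrile (2 volumes) added, then centrifuged. Supernatant counted by scintillation; pellet dissolved in 2 M NaOH, 1 h at 60 °C, then counted. DPM expressed relative to broth control supernatant.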

[2] = test system: Mycobacterium tuberculosis variant bovis; assay: Drug metabolism in Mycobacterium bovis BCG Tokyo assessed as cell supernatant [14C]OPC-67683 metabolite level after 48 hrs by scintillation counting; method in brief: as §1
[3] = test system: Mycobacterium tuberculosis variant bovis; assay: Drug metabolism in Mycobacterium bovis BCG Tokyo assessed as cell pellet [14C]OPC-67683 metabolite level after 48 hrs by scintillation counting; method in brief: as §1

**Q.** `C[C@]1(COc2ccc(N3CCC(Oc4ccc(OC(F)(F)F)cc4)CC3)cc2)Cn2cc([N+](=O)[O-])nc2O1` was tested. Which Activity [1] did it give?
**A.** 105%

**Q.** What about the Activity [2] of the same compound?
**A.** 82%

**Q.** What about the Activity [3] of the same compound?
**A.** 22%
